Experimental data as given in PMC5824357 (RNA, 2018).
Ends that are not written are not given here. MBP = not defined here; MS2 = not defined here; HA = not defined here

What was measured:
[1] = system: β-globin-6xMS2bs reporter; experiment: Tethering assay in human HEK293T cells; format: cell-based; conditions: MS2-HA-tagged, three independent experiments
Dm CAF40 (GFP-tagged) = experiment: Coimmunoprecipitation in S2 cells, CAF40; format: binding, Drosophila melanogaster; conditions: HA-tagged Bam, S2 cell lysates, RNaseA
F-Luc-5BoxB-A95C7-HhR = experiment: Tethering assay in S2 cells, F-Luc-5BoxB-A95C7-HhR reporter; format: cell-based, Drosophila melanogaster
CCR4 (GFP-tagged) = experiment: Coimmunoprecipitation in S2 cells, CCR4; format: binding, Drosophila melanogaster; conditions: HA-tagged Bam, S2 cell lysates, RNaseA
endogenous NOT1 = experiment: SBP pull-down in HEK293T cells, NOT1; format: binding, human
Summary of the method: (§1)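 HEK293T cells expressed V5-SBP-tagged full-length test protein, with V5-SBP-MBP as negative control. SBP pull-down from lysates was done in the presence of RNaseA. Input (1.5% of V5-SBP proteins, 1% of endogenous CCR4–NOT subunits) and bound fractions (10% and 30%, respectively) were analysed by western blotting with ECL detection.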

NOT1 (GFP-tagged) = experiment: Coimmunoprecipitation in S2 cells, NOT1; format: binding, Drosophila melanogaster; conditions: HA-tagged Bam, S2 cell lysates, RNaseA
[2] = system: Dm NOT1-CN9BD–CAF40 complex (containing CAF40 V186E or 2xMut); experiment: In vitro MBP pull-down, Dm CN9BD–CAF40 with CAF40 mutants; format: binding, Drosophila melanogaster; conditions: MBP-tagged Bam, pH 7.5, 1 h
Summary of the method: (§2)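 Proteins were expressed in E. coli BL21 (DE3) Star overnight at 20°C. Tethered-protein constructs carried an N-terminal MBP tag and were purified by amylose resin, anion exchange and gel filtration. MBP (20 µg, negative control) or MBP fusion (40 µg) was incubated 1 h with equimolar purified CCR4–NOT modules plus amylose resin. Beads were washed five times and eluted with 25 mM maltose. Eluates were TCA-precipitated and analysed by SDS-PAGE/Coomassie.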

[3] = system: Dm NOT1-CN9BD–CAF40 complex; experiment: In vitro MBP pull-down, Dm CN9BD–CAF40; format: binding, Drosophila melanogaster; conditions: MBP-tagged proteins, amylose resin, 50 mM HEPES pH 7.5, 200 mM NaCl, 2 mM DTT, 1 h; SDS-PAGE, Coomassie
Summary of the method: as §2

NOT2 (GFP-tagged) = experiment: Coimmunoprecipitation in S2 cells, NOT2; format: binding, Drosophila melanogaster; conditions: HA-tagged Bam, S2 cell lysates, RNaseA
endogenous CAF40 = experiment: SBP pull-down in HEK293T cells, CAF40; format: binding, human; conditions: V5-SBP-tagged, wild-type HEK293T, RNaseA
Summary of the method: as §1

F-Luc-5BoxB mRNA [4] = experiment: mRNA half-life in S2 cells after actinomycin D; format: cell-based, Drosophila melanogaster; conditions: actinomycin D 5 µg/ml; northern blot
Summary of the method: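 S2 cells were Effectene-transfected with F-Luc-5BoxB reporter, R-Luc control and λN-HA-tagged test protein. Three days post-transfection they were treated with actinomycin D (5 µg/ml final) and collected at successive time points. Reporter mRNA remaining was measured by northern blotting of total RNA.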

NOT3 (GFP-tagged) = experiment: Coimmunoprecipitation in S2 cells, NOT3; format: binding, Drosophila melanogaster; conditions: HA-tagged Bam, S2 cell lysates, RNaseA
HA-tagged CCR4 = experiment: SBP pull-down in HEK293T cells, CCR4; format: binding
Summary of the method: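 Control or CAF40-null HEK293T cells coexpressed HA-CCR4 with V5-SBP-tagged full-length test protein or V5-SBP-MBP negative control. SBP pull-down was done in lysates containing RNaseA. Input (1.5% V5-SBP proteins, 1% CCR4–NOT subunits) and bound (10% and 30%) fractions were western blotted with ECL detection.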

Hs CN9BD–CAF40 complex = experiment: In vitro MBP pull-down, human CN9BD–CAF40; format: binding; conditions: MBP-tagged proteins, amylose resin, 50 mM HEPES pH 7.5, 200 mM NaCl, 2 mM DTT, 1 h; SDS-PAGE, Coomassie
Summary of the method: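 The Hs complex was MBP-NOT1-CN9BD (V1351–L1588) co-expressed in E. coli with His6-CAF40 (R19–E285), purified on amylose, tags removed by HRV3C, then heparin and gel filtration. MBP (20 µg, control) or MBP fusion (40 µg) was incubated 1 h with equimolar complex and amylose resin. Beads were washed five times, eluted with 25 mM maltose, TCA-precipitated and analysed by SDS-PAGE/Coomassie.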

[5] = system: catalytic module (containing Hs CCR4a); experiment: In vitro MBP pull-down, Hs catalytic module; format: binding, human; conditions: recombinant proteins
F-Luc-5BoxB mRNA [6] = experiment: Tethering assay in S2 cells, F-Luc-5BoxB reporter; format: cell-based, Drosophila melanogaster
endogenous NOT3 = experiment: SBP pull-down in HEK293T cells, NOT3; format: binding, human
Summary of the method: as §1

Dm CAF40 (V186E) = experiment: Coimmunoprecipitation in S2 cells, CAF40 V186E; format: binding, Drosophila melanogaster; conditions: HA-tagged Bam, S2 cell lysates, RNaseA
endogenous NOT2 = experiment: SBP pull-down in HEK293T cells, NOT2; format: binding, human
Summary of the method: as §1

Hs CCR4-NOT subcomplexes = experiment: In vitro MBP pull-down, other Hs CCR4–NOT subcomplexes; format: binding, human; conditions: NOT1-10-11 module, catalytic module, CD, NOT3 N-terminal coiled coil, MBP-tagged Bam, pH 7.5, 1 h
Summary of the method: as §2

[7] = V5-SBP-tagged, wild-type HEK293T, RNaseA

CBM alone fused to MBP: MS2-HA-MBP-Bam 13–36 ({MS2-HA-MBP}-DDQQLDHNFKQMEEHLALMVEGNE; reading uncertain; UniProt P22745 13-36, looked up, fragment)
degradation/repression of β-globin-6xMS2bs reporter [1]: as active as full-length Bam

B1: Bam: Drosophila melanogaster Bag-of-marbles, Uniprot P22745, residues 1–442, variously tagged (protein)
chain: MLNARDVCPEGNDDQQLDHNFKQMEEHLALMVEGNENEDPRKATCEYEDTNEDGATCTSGVLSEIQENFGRLRLCDVTAPLLEFHGLDCLQQIQKRSRHFAFDGSPAKKSRSGGVLVTGPKQKQLQKENVWNRKSKGSASADNIEKLPITIEKLHMIGLHGDCLEHNAVLRLMNLFRSLHDHLTADLGFSRQNSMPSDYLFDMPVKSTMPKSLNVRYQLQVLCTKVERFLVQQRRTLEANRHFDFEKYDECDKLLKGFASYLDNFKLLLKPKMRNRNGNSGSNADKFHTQRMERLLIGLRDWIKAAHLSVHVFNWEMDLEHRYSGAMTESHKSLNERAILLSGAELRAAEARGISAEDLFIAQRYKLGGPIYCVLEQHEFLSALIANPETYFPPSVVAICGPQKLGAVSMEQPSASEEEFEETEEVPSSPPRHTGRVPRFRS
modifications: left off: MBP, N-terminal, kept
coimmunoprecipitation with CAF40 (Dm CAF40 (GFP-tagged)): interacted with NOT1, NOT2, NOT3, CCR4, and CAF40
repression of deadenylation-resistant reporter (F-Luc-5BoxB-A95C7-HhR): repressed the expression of this reporter in S2 cells
coimmunoprecipitation with CCR4 (CCR4 (GFP-tagged)): interacted with NOT1, NOT2, NOT3, CCR4, and CAF40
pull-down of endogenous NOT1, CAF40-null cells (endogenous NOT1; CAF40-null HEK293T): did not interact with endogenous NOT1, NOT2 and NOT3
pull-down of endogenous NOT1 (endogenous NOT1; [7]): pulled down all of the tested subunits
coimmunoprecipitation with NOT1 (NOT1 (GFP-tagged)): interacted with NOT1, NOT2, NOT3, CCR4, and CAF40
disruption of interaction by V186E substitution in CAF40 ([2]; CAF40 V186E): sufficient to disrupt the interaction with Bam in vitro
disruption of interaction by 2xMut in CAF40 ([2]; CAF40 Y139D, G146W (2xMut)): sufficient to disrupt the interaction with Bam in vitro
interaction in pull-down [3]: also interacted with the Dm CN9BD–CAF40 module
coimmunoprecipitation with NOT2 (NOT2 (GFP-tagged)): interacted with NOT1, NOT2, NOT3, CCR4, and CAF40
pull-down of endogenous CAF40 (endogenous CAF40): pulled down all of the tested subunits
mRNA half-life (F-Luc-5BoxB mRNA [4]): shortening of the mRNA half-life
coimmunoprecipitation with NOT3 (NOT3 (GFP-tagged)): interacted with NOT1, NOT2, NOT3, CCR4, and CAF40
pull-down of HA-tagged CCR4, CAF40-null cells (HA-tagged CCR4; CAF40-null HEK293T): did not interact
pull-down of HA-tagged CCR4 (HA-tagged CCR4; [7]): as well as HA-tagged CCR4
interaction in pull-down (Hs CN9BD–CAF40 complex): interacted only with the CN9BD–CAF40 module
direct interaction with the catalytic module [5]: did not observe a direct interaction
displacement of CAF1-NOT1 subcomplex from CCR4a [5]: did not competitively displace the CAF1-NOT1 subcomplex from CCR4a
tethering activity in CAF40-depleted cells (F-Luc-5BoxB mRNA [6]; CAF40 KD (∼10% of control levels)): partially suppressed Bam activity
repression in CAF40-depleted cells complemented with CAF40 V186E (F-Luc-5BoxB mRNA [6]; CAF40 KD + CAF40 V186E): not by expression of the CAF40 V186E mutant
repression in CAF40-depleted cells complemented with wild-type CAF40 (F-Luc-5BoxB mRNA [6]; CAF40 KD + wild-type CAF40): restored by transient expression of wild-type CAF40
F-Luc-5BoxB mRNA degradation in DCP2-depleted cells (F-Luc-5BoxB mRNA [6]; DCP2 knockdown, DCP2 E361Q overexpressed): impaired
F-Luc activity in DCP2-depleted cells (F-Luc-5BoxB mRNA [6]; DCP2 knockdown, DCP2 E361Q overexpressed, F-Luc activity): not restored
tethering activity in cells overexpressing CAF40 V186E (F-Luc-5BoxB mRNA [6]; GFP-CAF40 V186E overexpressed): suppressed in cells overexpressing the CAF40 V186E mutant
tethering activity in cells overexpressing CAF40 wild-type (F-Luc-5BoxB mRNA [6]; GFP-CAF40 wild-type overexpressed): not when CAF40 wild-type was overexpressed
F-Luc-5BoxB mRNA degradation after NOT1 depletion (F-Luc-5BoxB mRNA [6]; NOT1-depleted S2 cells): partially suppressed degradation of F-Luc-5BoxB mRNA
pull-down of endogenous NOT3, CAF40-null cells (endogenous NOT3; CAF40-null HEK293T): did not interact with endogenous NOT1, NOT2 and NOT3
pull-down of endogenous NOT3 (endogenous NOT3; [7]): pulled down all of the tested subunits
coimmunoprecipitation with CAF40 V186E (Dm CAF40 (V186E)): sufficient to abolish binding to full-length Bam in cell lysates
pull-down of endogenous NOT2, CAF40-null cells (endogenous NOT2; CAF40-null HEK293T): did not interact with endogenous NOT1, NOT2 and NOT3
pull-down of endogenous NOT2 (endogenous NOT2; [7]): pulled down all of the tested subunits
interaction in pull-down with any other subcomplex (Hs CCR4-NOT subcomplexes): not with any other subcomplex
